Reference: ChEMBL document CHEMBL4270618, “Synthesis and biological evaluation of a library of hybrid derivatives as inhibitors of influenza virus PA-PB1 interaction” (Eur J Med Chem, 2018)

Key:
[1] = Cytotoxicity against HEK293T cells assessed as decrease in cell viability after 24 hrs by MTT assay; format: cell-based, HEK-293T; details: human
In short: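 HEK 293T at 2×10^4 cells/well with 2-fold serial dilutions from 250 µM, or DMSO, for 24 h. MTT (5 mg/mL stock in PBS) added for 4 h at 37 °C, then solubilised for 3 h at 37 °C. Absorbance read at 620 nm, DMSO wells = 100% viability. CC50 as mean ± SD, ≥3 independent experiments in duplicate.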

[2] = Cytotoxicity against MDCK cells assessed as decrease in cell viability after 48 hrs by MTT assay; format: cell-based, Canis lupus familiaris; details: dog
In short: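 MDCK at 5×10^3 cells/well with 2-fold serial dilutions from 250 µM, or DMSO, for 48 h. MTT (5 mg/mL stock in PBS) added for 4 h at 37 °C, then solubilising solution for 3 h at 37 °C. Absorbance read at 620 nm against DMSO = 100%. CC50 as mean ± SD, ≥3 experiments in duplicate.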

[3] = test system: Influenza A virus; test: Antiviral activity against Influenza A virus A/PR/8/34 (H1N1) infected in MDCK cells measured after 2 days by plaque reduction assay; format: functional, organism-based; details: A/Puerto Rico/8/1934(H1N1), 48 h
In short: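 MDCK monolayers infected with PR8 (H1N1, Cambridge lineage) at 40 PFU/well for 1 h at 37 °C with compound at various concentrations, in DMEM with 1 µg/mL TPCK-trypsin and 0.14% BSA. Overlay of the same medium with 1.2% Avicel plus compound. After 2 days, fixed with 4% formaldehyde, stained with 0.1% toluidine blue, plaques counted. DMSO mean = 100%. EC50 reported as mean ± SD, ≥3 independent experiments in duplicate.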

[4] = biological target: PA/PB1 (Influenza A virus (A/Puerto Rico/8/1934(H1N1)), UniProt P03431+P03433); test: Inhibition of Influenza A virus A/PR/8/34 (H1N1) 6His-tagged PA (239 to 716 residues)/GST-tagged PB1 (1 to 25 residues) interaction expressed in Escherichia coli incubated overnight by ELISA
In short: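 Wells coated with 400 ng E. coli-expressed 6His-PA(239–716) for 3 h at 37 °C, then blocked with 2% BSA/PBS for 1 h. 200 ng GST-PB1(1–25), or GST control, in serum-free DMEM added with compound or DMSO, overnight at room temperature. Bound protein detected with HRP-anti-GST and TMB, OD450. DMSO = 100% interaction. IC50 as mean ± SD, ≥3 experiments in duplicate.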

[5] = biological target: PA/PB1 (Influenza A virus (A/Puerto Rico/8/1934(H1N1)), UniProt P03431+P03433); test: Inhibition of Influenza A virus A/PR/8/34 (H1N1) PA-PB1 interaction expressed in HEK293T cells assessed as decrease in RNA polymerase activity incubated for 24 hrs by minireplicon based luciferase reporter gene assay; format: cell-based
In short: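 HEK 293T (2×10^5/well) transfected 24 h after seeding, by calcium phosphate, with PR8 PB1, PB2, PA and NP plasmids (100 ng each), a PolI firefly-luciferase minireplicon (50 ng) and SV40-Renilla (50 ng) for normalisation. Compound or DMSO present during transfection; medium renewed at 4 h with compound. Dual luciferase read at 24 h. EC50 as mean ± SD, ≥3 experiments in duplicate.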

Compound | CC50 at 24 h [1] [µM] | CC50 at 48 h [2] [µM] | EC50 [3] [µM] | IC50 [4] [µM] | EC50 [5] [µM]
CCC(CC)O[C@@H]1C=C(C(=O)O)C[C@H](N)[C@H]1NC(C)=O [OSELTAMIVIR CARBOXYLATE] | > 250 | > 250 | 0.015 | – | –
COC(=O)[C@H](Cc1cnc[nH]1)NC(=O)CSc1nc(-c2ccccc2)cc(-c2ccc(C)cc2)c1C#N | – | 152 | 80 | 32 | –
CSCC[C@H](N)C(=O)N[C@@H](CC(=O)O)C(=O)N[C@H](C(=O)N[C@@H](CC(N)=O)C(=O)N1CCC[C@H]1C(=O)N[C@H](C(=O)N[C@@H](CC(C)C)C(=O)N[C@@H](CC(C)C)C(=O)N[C@@H](Cc1ccccc1)C(=O)N[C@@H](CC(C)C)C(=O)N[C@@H](CCCCN)C(=O)N[C@H](C(=O)N1CCC[C@H]1C(=O)N[C@@H](C)C(=O)N[C@@H](CCC(N)=O)C(=O)N[C@@H](Cc1ccc(O)cc1)C(=O)NCC(=O)N[C@@H](CCCNC(=N)N)C(=O)N[C@@H](CCCCN)C(=O)N[C@@H](CCCCN)C(=O)N[C@@H](CCCNC(=N)N)C(=O)N[C@@H](CCCNC(=N)N)C(=O)N[C@@H](CCC(N)=O)C(=O)N[C@@H](CCCNC(=N)N)C(=O)N[C@@H](CCCNC(=N)N)C(=O)N[C@@H](CCCNC(=N)N)C(=O)N1CCC[C@H]1C(=O)N1CCC[C@H]1C(=O)O)C(C)C)[C@@H](C)O)C(C)C | > 250 | > 250 | 49.7 | 31.7 | 15.5
Cc1cccc(NC(=O)CSc2nc(-c3ccccc3)cc(-c3ccccc3)c2C#N)c1 | > 250 | > 250 | – | – | 86.6
COC(=O)[C@H](CC(C)C)NC(=O)CSc1nc(-c2ccccc2)cc(-c2ccc(C)cc2)c1C#N | – | 215 | 97 | 149 | –
NC(=O)c1ncn([C@@H]2O[C@H](CO)[C@@H](O)[C@H]2O)n1 [RIBAVIRIN] | > 250 | > 250 | – | – | 23.8
Cc1ccc(-c2cc(-c3ccccc3)nc(SCC(=O)N[C@H](C(=O)O)C(C)C)c2C#N)cc1 | 250 | > 250 | 50 | 76 | 77
COC(=O)[C@H](Cc1ccc(O)cc1)NC(=O)CSc1nc(-c2ccccc2)cc(-c2ccc(C)cc2)c1C#N | – | > 250 | > 100 | 18 | –
COC(=O)[C@@H](NC(=O)CSc1nc(-c2ccccc2)cc(-c2ccc(C)cc2)c1C#N)C(C)C | > 250 | 210 | 52 | 167 | 41
Cc1ccc(-c2cc(-c3ccccc3)nc(SCC(N)=O)c2C#N)cc1 | 218 | > 250 | 41 | 102 | 65
Cc1ccc(-c2cc(-c3ccccc3)nc(SCC(=O)N[C@H](C(=O)N[C@@H](CC(=O)O)C(=O)O)C(C)C)c2C#N)cc1 | – | > 250 | 100 | 77 | –
COC(=O)[C@H](Cc1ccccc1)NC(=O)CSc1nc(-c2ccccc2)cc(-c2ccc(C)cc2)c1C#N | – | 240 | 68 | > 200 | –
COC(=O)C[C@H](NC(=O)[C@@H](NC(=O)CSc1nc(-c2ccccc2)cc(-c2ccc(C)cc2)c1C#N)C(C)C)C(=O)OC | > 250 | > 250 | 49 | 143 | 59
CC[C@H](C)[C@H](NC(=O)CSc1nc(-c2ccccc2)cc(-c2ccc(C)cc2)c1C#N)C(=O)OC | 229 | > 250 | 39 | 36 | 53
COC(=O)C[C@H](NC(=O)[C@@H](NC(=O)CSc1nc(-c2ccccc2)cc(-c2ccc(C)cc2)c1C#N)C(C)C)C(=O)N[C@@H](CCSC)C(=O)OC | – | > 250 | > 100 | 68 | –
Cc1ccc(-c2cc(-c3ccccc3)nc(SCC(=O)O)c2C#N)cc1 | 218 | > 250 | 65 | 56 | 43
COC(=O)CC[C@H](NC(=O)CSc1nc(-c2ccccc2)cc(-c2ccc(C)cc2)c1C#N)C(=O)OC | – | > 250 | > 100 | 187 | –
COC(=O)[C@H](CCCNC(=N)N)NC(=O)CSc1nc(-c2ccccc2)cc(-c2ccc(C)cc2)c1C#N | – | > 250 | > 100 | 48 | –
Cc1ccc(-c2cc(-c3ccccc3)nc(SCNC(=O)OC(C)(C)C)c2C#N)cc1 | – | > 250 | > 100 | > 200 | –
